Laboratory results taken from ChEMBL document CHEMBL4665800, “Biased Agonism at Nociceptin/Orphanin FQ Receptors: A Structure Activity Study on N/OFQ(1-13)-NH” (J Med Chem, 2020).
Calls of active or inactive are those of the source. No cut-off for these calls is given here. Starred links: 1 amine or outer side, 2 acyl side, 3 side chain; linkers in the order of their positions; H or OH if unused. Non-standard residues stand in square brackets, D forms with d. Residues, ends and D or L forms follow the SMILES beside them. *: point of attachment. X1 = CCCCCCCCCCCCCCCC(=O)NCCCN1C(=O)CC(*)C1=O; X3 = N[C@@H](Cc1ccccc1)CN(CC(=O)[*:2])[*:1]

What was measured:
Type in all cases: cell-based
[1] = molecular target: T1, Delta-type opioid receptor (Homo sapiens, UniProt P41143); assay: Agonist activity at DOP (unknown origin) expressed in SH-SY5Y cell membranes co-expressing Gbeta1-RGFP protein assessed as induction of G protein activation incubated for 15 mins by BRET assay
Summary of the method: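 Membranes (3 μg protein) from SH-SY5Y cells stably co-expressing delta-RLuc and Gβ1-RGFP, in DPBS. Ligands in PBS–BSA 0.01%, coelenterazine 5 μM final, room temperature. BRET ratio (RGFP 510 nm/RLuc 460 nm CPS minus vehicle) read 15 min after agonist. Efficacy relative to deltorphin A run on every plate; CR versus deltorphin A EC50. Five experiments in duplicate.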

Mu-type opioid receptor [2] = molecular target: T2, Mu-type opioid receptor (Homo sapiens, UniProt P35372); assay: Agonist activity at MOP (unknown origin) expressed in SH-SY5Y cell membranes co-expressing beta-arrestin2-RGFP protein assessed as induction of beta-arrestin2 activation incubated for 15 mins by BRET assay
[3] = molecular target: T1, Delta-type opioid receptor; assay: Agonist activity at DOP (unknown origin) expressed in SH-SY5Y cell membranes co-expressing beta-arrestin2-RGFP protein assessed as induction of beta-arrestin2 activation incubated for 15 mins by BRET assay
Summary of the method: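 Whole SH-SY5Y cells stably co-expressing delta-RLuc and β-arrestin 2-RGFP, plated 24 h earlier (100,000 cells/well), in PBS with MgCl2 0.5 mM and CaCl2 0.9 mM. Coelenterazine 5 μM final added 15 min before reading. BRET ratio read 15 min after agonist at room temperature. Efficacy and CR relative to deltorphin A. Five experiments in duplicate.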

[4] = molecular target: T1, Delta-type opioid receptor; assay: (§1) Bias factor, selectivity for agonist activity at DOP (unknown origin) expressed in SH-SY5Y cell membranes co-expressing beta-arrestin2-RGFP protein assessed as induction of beta-arrestin2 activation to agonist activity at NOP (unknown origin) expressed in SH-SY5Y cell membranes co-expressing Gbeta1-RGFP protein assessed as induction of G protein activation
Summary of the method: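 Concentration–response curves from delta G protein (membrane) and β-arrestin 2 (whole cell) BRET assays fitted to the Black–Leff operational model. Bias factor = Δlog(τ/KA) G protein minus Δlog(τ/KA) β-arrestin 2, with deltorphin A as the unbiased reference. Mean of at least five experiments, with 95% confidence limits.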

Mu-type opioid receptor [5] = molecular target: T2, Mu-type opioid receptor; assay: Agonist activity at MOP (unknown origin) expressed in SH-SY5Y cell membranes co-expressing Gbeta1-RGFP protein assessed as induction of G protein activation incubated for 15 mins by BRET assay
Nociceptin receptor [6] = molecular target: T3, Nociceptin receptor (Homo sapiens, UniProt P41146); assay: Antagonist activity at NOP (unknown origin) expressed in HEK293 cell membranes co-expressing Gbeta1-RGFP protein assessed as reduction in N/OFQ(1-13)-NH2-induced induction of G protein activation pre-incubated for 15 mins before stimulation with N/OFQ(1-13)-NH2 for 15 mins by BRET assay; conditions: read-out: pA2 (converted)
Nociceptin receptor [7] = molecular target: T3, Nociceptin receptor; assay: Agonist activity at NOP (unknown origin) expressed in HEK293 cell membranes co-expressing Gbeta1-RGFP protein assessed as induction of G protein activation incubated for 15 mins by BRET assay
Summary of the method: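 Membranes (3 μg protein) from HEK293 cells stably co-expressing NOP-RLuc and Gβ1-RGFP, in DPBS. Coelenterazine 5 μM final; ligands in PBS–BSA 0.01%. BRET ratio (RGFP 510 nm / RLuc 460 nm) read 15 min after agonist, room temperature. Values are vehicle-subtracted stimulated BRET ratio. Mean of five experiments in duplicate.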

Nociceptin receptor [8] = molecular target: T3, Nociceptin receptor; assay: Agonist activity at NOP (unknown origin) […] assessed as induction of beta-arrestin2 activation incubated for 15 mins by BRET assay
Nociceptin receptor [9] = molecular target: T3, Nociceptin receptor; assay: Antagonist activity at NOP (unknown origin) expressed in HEK293 cell membranes co-expressing beta-arrestin2-RGFP protein assessed as reduction in N/OFQ(1-13)-NH2-induced induction of beta-arrestin2 activation pre-incubated for 15 mins before stimulation with N/OFQ(1-13)-NH2 for 15 mins by BRET assay; conditions: read-out: pA2 (converted)
Nociceptin receptor [10] = molecular target: T3, Nociceptin receptor; assay: as §1, with “NOP” for “DOP”, “HEK293” for “SH-SY5Y”
Summary of the method: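 Concentration–response curves in the NOP G protein and β-arrestin 2 BRET assays were fitted to the Black–Leff operational model. Mean of at least five experiments with 95% confidence limits.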

T1 sequence (P41143 whole entry): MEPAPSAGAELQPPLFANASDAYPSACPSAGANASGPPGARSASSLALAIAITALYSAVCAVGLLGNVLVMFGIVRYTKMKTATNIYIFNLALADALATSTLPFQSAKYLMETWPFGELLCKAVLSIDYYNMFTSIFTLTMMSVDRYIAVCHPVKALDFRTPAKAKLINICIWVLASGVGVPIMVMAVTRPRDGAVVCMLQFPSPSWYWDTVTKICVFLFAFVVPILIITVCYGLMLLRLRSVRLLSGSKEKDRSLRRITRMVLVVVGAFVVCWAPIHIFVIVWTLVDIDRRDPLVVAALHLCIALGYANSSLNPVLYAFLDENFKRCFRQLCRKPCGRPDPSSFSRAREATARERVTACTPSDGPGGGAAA
T2 sequence (P35372 whole entry): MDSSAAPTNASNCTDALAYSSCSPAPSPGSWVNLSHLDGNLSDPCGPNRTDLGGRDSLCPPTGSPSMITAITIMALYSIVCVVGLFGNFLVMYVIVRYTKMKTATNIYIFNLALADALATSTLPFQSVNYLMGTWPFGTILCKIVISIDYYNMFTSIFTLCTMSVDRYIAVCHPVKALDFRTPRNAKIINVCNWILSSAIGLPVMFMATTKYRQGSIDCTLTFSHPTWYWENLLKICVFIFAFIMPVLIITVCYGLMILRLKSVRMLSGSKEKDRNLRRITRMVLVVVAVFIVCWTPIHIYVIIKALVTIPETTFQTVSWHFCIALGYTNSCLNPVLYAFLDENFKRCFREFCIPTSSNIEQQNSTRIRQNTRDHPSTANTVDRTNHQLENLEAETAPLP
T3 sequence (P41146 whole entry): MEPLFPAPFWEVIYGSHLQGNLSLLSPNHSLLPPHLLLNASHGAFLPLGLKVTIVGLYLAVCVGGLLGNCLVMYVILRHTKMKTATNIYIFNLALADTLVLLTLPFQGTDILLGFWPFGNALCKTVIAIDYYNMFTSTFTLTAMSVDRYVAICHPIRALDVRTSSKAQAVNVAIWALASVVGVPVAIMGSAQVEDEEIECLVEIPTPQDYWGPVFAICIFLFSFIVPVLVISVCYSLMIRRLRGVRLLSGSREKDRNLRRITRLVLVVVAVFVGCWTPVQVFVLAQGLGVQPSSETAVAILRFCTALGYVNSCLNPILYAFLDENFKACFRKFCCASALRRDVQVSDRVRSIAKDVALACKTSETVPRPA

| Compound | EC50 [1] [nM] | EC50 (Mu-type opioid receptor [2]) [nM] | EC50 [3] [nM] | Selectivity ratio [4] | EC50 (Mu-type opioid receptor [5]) [nM] | Kb (Nociceptin receptor [6]) [nM] | EC50 (Nociceptin receptor [7]) [nM] | pEC50 (Nociceptin receptor [8]; HEK293) | Kb (Nociceptin receptor [9]) [nM] | Selectivity Index (Nociceptin receptor [10]) | EC50 (Nociceptin receptor [8]) [nM] |
| --- | --- | --- | --- | --- | --- | --- | --- | --- | --- | --- | --- |
| CCCCCCCCCCCCCCCC(=O)NCCCN1C(=O)CC(SC[C@H](NC(=O)[C@H](CC(=O)O)NC(=O)[C@H](CCSC)NC(=O)[C@H](CC(C)C)NC(=O)[C@H](Cc2c[nH]cn2)NC(=O)[C@H](Cc2ccccc2)NC(=O)[C@@H](CCSC)NC(=O)[C@@H](N)Cc2ccc(O)cc2)C(N)=O)C1=O (some centres undefined) (H-Y[dM]FHLMDC(X1)-NH2) | 2.04 | 38 | 22.4 | 1.06 | 51.3 | – | – | – | – | – | – |
| CCCCCCCCCCCCCCCC(=O)NCCCN1C(=O)CC(SC[C@H](NC(=O)[C@H](CC(C)C)NC(=O)[C@H](Cc2ccccc2)NC(=O)CNC(=O)CNC(=O)[C@@H](N)Cc2ccc(O)cc2)C(N)=O)C1=O (some centres undefined) (H-YGGFLC(X1)-NH2) | 8.13 | 229 | 132 | 1.7 | 4.07 | – | – | – | – | – | – |
| CSCC[C@H](NC(=O)[C@H](CC(C)C)NC(=O)[C@H](Cc1c[nH]cn1)NC(=O)[C@H](Cc1ccccc1)NC(=O)[C@@H](CCSC)NC(=O)[C@@H](N)Cc1ccc(O)cc1)C(=O)N[C@@H](CC(=O)O)C(=O)O (H-Y[dM]FHLMD-OH) | 26.3 | – | 14.8 | 0 | – | – | – | – | – | – | – |
| CCCCCCCCCCCCCCCC(=O)NCCCN1C(=O)CC(SC[C@H](NC(=O)[C@H](CO)NC(=O)[C@@H]2CCCN2C(=O)[C@H](Cc2ccc(O)cc2)NC(=O)CNC(=O)[C@H](Cc2ccccc2)NC(=O)[C@@H](C)NC(=O)[C@@H](N)Cc2ccc(O)cc2)C(N)=O)C1=O (some centres undefined) | 58.9 | 11 | 617 | – | 1.45 | – | – | – | – | – | – |
| C[C@H](NC(=O)CNC(=O)[C@@H](NC(=O)[C@H](Cc1ccccc1)NC(=O)CNC(=O)CNC[C@@H](N)Cc1ccccc1)[C@@H](C)O)C(=O)N[C@@H](CCCN=C(N)N)C(=O)N[C@@H](CCCCN)C(=O)N[C@@H](CO)C(=O)N[C@@H](C)C(=O)N[C@@H](CCCN=C(N)N)C(=O)N[C@@H](CCCCN)C(N)=O (H-[X3]GFTGARKSARK-NH2) | – | – | – | – | – | 5.89 | 8.91 | inactive | 14.8 | – | – |
| C[C@H](NC(=O)CNC(=O)[C@@H](NC(=O)[C@H](Cc1ccccc1)NC(=O)CNC(=O)CNC(=O)[C@@H](N)Cc1ccccc1)[C@@H](C)O)C(=O)N[C@@H](CCCNC(=N)N)C(=O)N[C@@H](CCCCN)C(=O)N[C@@H](CO)C(=O)N[C@@H](C)C(=O)N[C@@H](CCCNC(=N)N)C(=O)N[C@@H](CCCCN)C(=O)N[C@@H](CSC1CC(=O)N(CCCC(=O)N[C@@H](CCCCN)C(=O)N[C@@H](CCCCN)C(=O)N[C@@H](CCCCN)C(=O)N[C@@H](CCCCN)C(=O)N[C@@H](CCCCN)C(=O)N[C@@H](CCCCN)C(N)=O)C1=O)C(N)=O (some centres undefined) | – | – | – | – | – | – | 0.0871 | – | – | 0.83 | 6.03 |
